In the EternaBench riboswitch data:

System: MS2 coat protein
Assay: apparent Kd, MS2 coat protein; higher = weaker binding; RNA-MaP array; FMN 200 µM where present
How it was run: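 Green signal was scaled to red-channel RNA signal and control-cluster median Fmax, and the apparent Kd was taken as the median of filtered per-cluster binding-curve fits. The binding series used SNAP-549-labelled MS2 coat protein from 0.7 or 1.5 nM, doubling to 3 µM, on designs transcribed by stalled E. coli RNA polymerase on Illumina sequencing-chip clusters. Each series ran without and then with constant ligand in 100 mM Tris-HCl pH 7.5, 80 mM KCl, 4 mM MgCl2, BSA, DTT, yeast tRNA and Tween-20.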

[1] = designed as: ON switch for flavin mononucleotide, no ligand
[2] = ligand present: flavin mononucleotide, designed as: ON switch for flavin mononucleotide
[3] = designed as: OFF switch for flavin mononucleotide, no ligand
[4] = ligand present: flavin mononucleotide, designed as: OFF switch for flavin mononucleotide

| Sequence | apparent Kd [1] [nM] | apparent Kd [2] [nM] | apparent Kd [3] [nM] | apparent Kd [4] [nM] |
| --- | --- | --- | --- | --- |
| ACAUGAGGAUCACCCAUGUUCACAUAGGAUAUUGAUUAUAUUGGUUUUAGAAUAGUAAUUAACCUCAAGAAGGAUGCCAGUUCU | 13.3 | 10 | – | – |
| ACAUGAUAUGUAGGAUAUCACAUUAAUUGUUUUAUAAUUGUAAUUUGGAUUUGAGAAGGACAUUUACAUGAGGAUCACCCAUGU | – | – | 15.9 | 12.1 |
| ACAUGAUCAGGAUAUACAUGAGGAUCACCCAUGUAAAUCAAAAAAAAACUUUCUUUAUGUAGAAGGGAUCUUGU | – | – | 14.4 | 15.5 |
| ACAUGAUCAGGAUAUACAUGAGGAUCACCCAUGUAUAUAAAAAAAAAACUUUCUUCAUGUAGAAGGGAUCUUGU | – | – | 16.6 | 26.3 |
| ACAUGCAAGUAGAAGGACGGAUAUUUUGAUAACGUAGGAUAUACAGAAUCAUAUCCACAUGAUAACAUGAGGAUCACCCAUGUA | – | – | 11.8 | 12.4 |
| ACAUUUAAUACAGGAUAUGUUAGUAUACAGUAGAUUGGUUAUUACAUAAUAACAGAAGGGUAGAACAUGAGGAUCACCCAUGUA | 217 | 106 | – | – |
| ACAUUUAUAUCAGGAUAUACAAUACAAUGAUUAGUAGAAGGGAUUAAUACAUGAGGAUCACCCAUGUCAUGUGUCAUAAUAACC | – | – | 25.8 | 19.6 |
| ACCGUUGAAGCAGGAUAUUACAGCGCCAGCGUGUAAGAAGGGCUUCAACAUGAGGAUCACCCAUGUUGGAGUACCUCAAAAGUG | – | – | 5.14 | 31.4 |
| ACCUAUGAGGAGGAUAUACGGUGCGAAAGGACGGUAGAAGGCUUCACAUGAGGAUCACCCAUGUCGAUAAGCGA | – | – | 21.2 | 22.5 |
| ACCUUACAUGAGGAUCACCCAUGUCAGGAUAUCUCGGACAGCUGAAAACCAGCCGUCCAGAGAAGGGACGAGGA | – | – | 13.4 | 14.4 |
| ACCUUACAUGAGGAUCACCCAUGUCAGGAUAUCUCGGACGGCUGAAAACCAACCGUCCAGAGAAGGGACGAGGA | – | – | 13.1 | 15.2 |
| ACCUUACAUGAGGAUCACCCAUGUUAGGAUAUCUCGCCCGCGCAAACACAGCGCAGGCAGAGAAGGGACGCGGG | – | – | 31.8 | 32.8 |
| ACGAAACAUGAGGAUCACCCAUGUGAGGAUAUGUAAAUACUAGACAAAUAACAGAAAAACAGAAGGCACUCAGA | – | – | 24.3 | 22 |
| ACGAUACAUGAGGAUCACCCAUGUUAGGAUAUACGCAUGCAUGCAUGCAUGCAUGCAAGUAGAAGGAACCAUGC | – | – | 27.5 | 26.8 |
| ACGCCUCCUGUUAGGAUAUGCAUCGGGCUUCCGCAGCAGAAGGAACAUGAGGAUCACCCAUGUCAAAUAAAAUC | – | – | 15.3 | 94.4 |
| ACGGAACAUGAGGAUCACCCAUGUAUCCGAAAUAUGGACUCACAGGAUAUCCAGAGUUGCCAAUCGGAGAAGGGUGACUCCAGA | 12.8 | 9.91 | – | – |
| ACGGCAAUCAGAGGAUAUGGUUACAUGAGGAUCACCCAUGUCAAGGGUCUAAUUAGGUAUAACUACCAGAAGGCUGAAGGCCUA | – | – | 56.1 | 94.8 |
| ACGGUCUUGUCAGGAUAUACAUGAGGAUCACCCAUGUAAUGCGGGUAGGAUAACAAGUCACUUAGGUAGAAGGGACAAGGGACU | – | – | 22.1 | 54.6 |
| ACGGUGGUCACAGGAUAUCCGGCCCGCGGGCCUGGAGAAGGGUGACUCAGAACCACAUGAGGAUCACCCAUGUGCCUUGCCGUA | 250 | 48.7 | – | – |
| ACGUAUCAUGUAGGAUAUGACCCAGGAAAUUGGUCAGAAGGACAUGAGGAUCACCCAUGUAGAGUAUGUUAGGAUGACGUAUGC | – | – | 115 | 165 |
| ACGUGACGGUUCGCGAGUGGACGGAGAAGGCAGACAUGAGGAUCACCCAUGUGAGCCUGCUAUUCUGAGGAUAUCCGUUCGCAC | – | – | 25.7 | 130 |
| ACGUGUCGUGUAGGAUAUGACACAGGAAACUGGUCAGAAGGACAUGAGGAUCACCCAUGUAGAGUGUGUAAGGAUGACGUAUGC | – | – | 52 | 199 |
| ACGUUAAAAGGAUAUACAUGAGGAUCACCCAUGUUGUUCGAACUGGUAAACCCUCUAUGUAGAAGGUUUGGCAC | – | – | 23.5 | 50.1 |
| ACUAAAGAAGGAUAUACUAACGAACCUCAAACAUAGAUAAAACAUGAGGAUCACCCAUGUAGAAGGUCUAGACU | – | – | 31.7 | 39.6 |
| ACUACUUAGUGAGGAUAUACAUAAUUUAUAACUGUAGAAGGCACAAACCUCAAUACAUGAGGAUCACCCAUGUUUUAUAUCUAU | – | – | 32.7 | 46.4 |
| ACUAGAUGAGGAUAUGCAUAUUUUCGUGUUCUUCUAGAUUAACAUGAGGAUCACCCAUGUAGAAGGCGUCAUUU | – | – | 15.7 | 18.4 |
| ACUAGAUGAGGAUAUGCAUAUUUUCGUGUUCUUCUAGGUUAACAUGAGGAUCACCCAUGUAGAAGGCGUCUAUA | – | – | 19.7 | 35 |
| ACUAUACGAGGAUAUACUGUCGGGCCUCGGACAUAAAUAAGACAUGAGGAUCACCCAUGUAGAAGGCGUUUACU | – | – | 25.6 | 46 |

| Sequence | apparent Kd [1] [nM] | apparent Kd [2] [nM] | apparent Kd [3] [nM] | apparent Kd [4] [nM] |
| --- | --- | --- | --- | --- |
| ACUCUGCGAGGAUAUACAUGAGGAUCACCCAUGUGCGAGUUACUUGUGAGGUCGGUUGGUAGAAGGCGCGGAGA | – | – | 99.4 | 134 |
| ACUGCUCGAGGAUAUACAUGAGGAUCACCCAUGUAACCCAGAAGCACGGCCUCAGGAUGUAGAAGGCGACGCAA | – | – | 13.1 | 13.2 |
| ACUGGCUUGCAGAAGGGUGACAUGAGGAUCACCCAUGUAGCGGGCCGGCGUAAAGUCAGCGCGCCACAGGAUAUGCAGGCCUCG | 74 | 45.2 | – | – |
| ACUGUCCGAGAGAAGGGAACAUGAGGAUCACCCAUGUUACCUCACCUGGUGACGGAACUCCAAGUUCAGGAUAUCUCGGGCGGC | – | – | 5.14 | 7.59 |
| ACUUACUGAGGAUAUACAUAGAUUUACAUGAGGAUCACCCAUGUUCCUCUAUGUAUAAAUGUAGAAGGCAGAAGAA | – | – | 16.6 | 59.1 |
| ACUUGUUACUUAAUCAUUGAUUUGUAGGAUAUACGUACAUGAGGAUCACCCAUGUUACAUGGUAUGUAGAAGGACAUCUAAUUU | – | – | 11 | 11.2 |
| ACUUGUUAGUAGAAGGUAGUUAUUAUAUUAAUCAUGUAUACAUGAGGAUCACCCAUGUUGAUUUCUAAGGAUAUACAUCGAUAG | – | – | 81.4 | 59 |
| ACUUUACGAGGAUAUACUGUCGGGCCUCGGGCAUACAUGCGACAUGAGGAUCACCCAUGUAGAAGGCGUUUACU | – | – | 29.5 | 92 |
| ACUUUACGAGGAUAUACUGUCGGGCCUCGGGCGUCCAUGCGACAUGAGGAUCACCCAUGUAGAAGGCGUUUACU | – | – | 25.1 | 51.5 |
| AGAAACUACGAGAAGGACAUGAGGAUCACCCAUGUAACCACUAUGUGGAAUGUAGGAUAUCGUAGUUUCAGGAUCGUGAGAUCA | – | – | 6.17 | 9.84 |
| AGAAACUACGAGAAGGACAUGUAAAAUGCCGCAAACAUGAGGAUCACCCAUGUAGGAUAUCGUAGUUUCAGGAUCGUGAGAUCA | – | – | 6.59 | 18.1 |
| AGAAAGUCAGGAUAUCAGAAACUAGUCGAAACGACUAGAAAUGAGAAGGGACAUGAGGAUCACCCAUGUAAGAA | – | – | 29.7 | 43.4 |
| AGAAAGUGAGGAUAUACGAAACCAGCCUAAAUGGCUGGAAAGUAGAAGGCACAUGAGGAUCACCCAUGUAAAGA | – | – | 24.4 | 31.6 |
| AGAAAUUCAGGAUAUACAUGAGGAUCACCCAUGUUUGGCAGAGGCGCCGAGAUCCCACGUAGAAGGGAAAAGAC | – | – | 37.1 | 79.9 |
| AGAAUGGGCGAGAAGGGAGUACAUGAGGAUCACCCAUGUGGUUCAUGGUGCUCAGGAUAUCGAUAGACCAGGGAGCGUCUCUGA | – | – | 30 | 148 |
| AGAAUUGUAGGAUAUACAUGAGGAUCACCCAUGUGGGAGGUGGAGCAUACAAGACGAGGUAGAAGGACAACGAC | – | – | 92.3 | 91.9 |
| AGACUGAAGCAAGGAUAUUGUAAGGUUAAUGUACAAGAAGGUGCUGUUUAUGUCUCUUAACAUGAGGAUCACCCAUGUUUUGAA | 19.1 | 19.2 | – | – |
| AGACUGAAGCAAGGAUAUUGUAAGGUUAAUGUACAAGAAGGUGCUGUUUAUGUCUCUUAACAUGAGGAUCACCCAUGUUUUGGU | 23.9 | 19.9 | – | – |
| AGAUAACAUGUAGGAUAUCGAGGCCUGAGGCCUCGAGAAGGACAUGAGGAUCACCCAUGUAGUUGUACCAUGGAAUCACGCACU | – | – | 340 | 645 |
| AGAUAGAUAGCGAUAUGAUCGAGAGAUCAUGUCGCUAAAUUUAGAAGGACAUGAGGAUCACCCAUGUAGGAUAUGGGUAUAGAA | 404 | 149 | – | – |
| AGAUCUCAAUAAGAUCCAAUACGAACAUGAGGAUCACCCAUGUAGGAUAUGCUAGAAGUAGAGUAGCAGAAGGACAAGUACCUU | – | – | 18.4 | 15.7 |
| AGAUGACAAAGUCAUCUCGCUUUGACAUGAGGAUCACCCAUGUAGGAUAUAUUACUCAAAGAGUAAUAGAAGGACAUGUGUCUU | – | – | 37.2 | 104 |
| AGAUGGUAGAUAGGAUAUCAUGUGCUGACAUGAGGAUCACCCAUGUAGGGACGUCAGUCCAAUUAUGAGAAGGAUCUACCAUCU | 61 | 39.3 | – | – |
| AGAUGGUGAUGUUAUCUUCGUCGGACAUGAGGAUCACCCAUGUAGGAUAUGCUACUCAAAGAGUAGCAGAAGGACAUGUAUCUU | – | – | 119 | 896 |
| AGAUUUAAUACAGGAUAUGUUAGUAUACAGUUGAUUGGUUAUUACAUUAUGACAGAAGGGUAGAACAUGAGGAUCACCCAUGUA | 241 | 115 | – | – |
| AGAUUUGUACAUGAGGAUCACCCAUGUUAAUAGGUGGUAGUCAGAAGGCAUUGAUAGAGUUUUAAUGAGGAUAUGAAUAUACAG | 267 | 126 | – | – |
| AGCAAAAUAAGCAAGGAUAUGUAAUUUGGCACAUGAGGAUCACCCAUGUCAAUCCAUUUUUUUGAACAGAAGGUGCAUUUUUUUU | 38.2 | 32.1 | – | – |
